Key:
[1] = tested on: Zika virus; experiment: (§1) Antiviral activity against ZIKV FLR infected in Vero cells assessed as inhibition of viral replication by measuring reduction in cytopathic effect at 10 uM preincubated with compounds for 2 hrs followed by replacement with fresh media containing compounds and measured after 48 hrs by MTT assay relative to control; type: functional; settings: time 50 hrs
Procedure, shortened: (§2)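 Monolayers of 2 × 10^4 cells/well in DMEM with 2% FBS. Infected at 0.1 MOI together with compound for 2h. Wells washed with PBS, then fresh medium with compound added in duplicate and incubated 48h at 37 °C. Supernatant titred by end-point dilution: half-log dilutions on Vero monolayers in quadruplicate for 5–7 days, CPE by microscope then MTT. TCID50 compared with untreated; EC50 from dose-response fit of ≥2 independent experiments.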

[2] = tested on: Zika virus; experiment: as §1, with “1” for “10”; type: functional; settings: time 50 hrs; procedure, shortened: as §2
[3] = tested on: Zika virus; experiment: Antiviral activity against ZIKV FLR infected in Vero cells assessed as inhibition of viral replication by measuring log reduction in cytopathic effect at 10 uM preincubated with compounds for 2 hrs followed by replacement with fresh media containing compounds and measured after 48 hrs by MTT assay; type: functional; settings: time 50 hrs; procedure, shortened: as §2
[4] = tested on: Vero; experiment: Cytotoxicity against African green monkey Vero cells at 10 uM; type: toxicity, cell-based; settings: chlorocebus sabaeus
Procedure, shortened: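 Vero monolayers in 96-well plates, treated with compound at 10 μM in duplicate for 72 h during the phenotypic anti-ZIKV screen (0.1 MOI ZIKV FLR strain). An MTT assay optionally quantified viable cells.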

[5] = tested on: Zika virus; experiment: Antiviral activity against ZIKV FLR infected in Vero cells assessed as inhibition of viral replication by measuring reduction in cytopathic effect preincubated with compounds for 2 hrs followed by replacement with fresh media containing compounds and measured after 48 hrs by MTT assay; type: functional, organism-based; procedure, shortened: as §2
[6] = tested on: Zika virus; experiment: Antiviral activity against ZIKV FLR infected in human U87 cells assessed as inhibition of viral replication pretreated with compounds for 2 hrs followed by replacement with fresh medium containing compound and measured after 48 hrs by MTT assay; type: functional, organism-based; settings: U-87 MG; procedure, shortened: as §2
[7] = tested on: Zika virus; experiment: Antiviral activity against ZIKV FLR infected in mosquito C6/36 cells assessed as inhibition of viral replication pretreated with compounds for 2 hrs followed by replacement with fresh medium containing compound and measured after 48 hrs bt MTT assay; type: functional, organism-based; procedure, shortened: as §2
[8] = tested on: U-87 MG; experiment: Cytotoxicity against human U87 cells assessed as reduction in cell viability; type: toxicity, cell-based; settings: u-87mg atcc
[9] = tested on: dengue virus type 2; experiment: Antiviral activity against Dengue virus serotype 2 K0049 infected in Vero cells assessed as inhibition of viral replication pretreated for 2 hrs followed by replacement with fresh medium containing compound and measured after 48 hrs by MTT assay; type: functional, organism-based; procedure, shortened: as §2
[10] = tested on: Zika virus; experiment: Antiviral activity against ZIKV FLR infected in Vero cells assessed as inhibition of viral replication by measuring log reduction in cytopathic effect at 1 uM preincubated with compounds for 2 hrs followed by replacement with fresh media containing compounds and measured after 48 hrs by MTT assay; type: functional; settings: time 50 hrs; procedure, shortened: as §2
[11] = tested on: Zika virus; experiment: Antiviral activity against ZIKV FLR infected in Vero cells assessed as reduction in number of viral RNA copies by qRT-PCR analysis; type: functional, organism-based; settings: dose 0.3-10 µM
Procedure, shortened: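 Viral RNA measured in cell supernatant after compound treatment. Copies/mL calculated from a standard curve.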

SMILES | inhibition at 10 µM [1] [%] | other results
COc1cccc(/C=C/c2nc3ccc(Cl)cc3c(=O)n2-c2cccc(C(C)(C)C)c2)n1 | 0 | –
COc1cccc(/C=C/c2nc3ccc(N4CCCCC4)cc3c(=O)n2-c2cccc(C(F)(F)F)c2)n1 | 99 | –
NCc1ccc(-c2ncc(OCC3CCNCC3)nc2-c2ccc(-c3ccoc3)cc2)cc1 | – | inhibition at 1 µM [2]: 68%
CC(C)(C)c1ccc(-n2c(/C=C/c3cncc(Br)c3)nc3ccccc3c2=O)cc1 | 0 | –
COc1cccc(/C=C/c2nc3ccc(-c4ccc(F)cc4)cc3c(=O)n2-c2cccc(C(C)(C)C)c2)n1 | 99 | –
COc1ncccc1/C=C/c1nc2ccccc2c(=O)n1-c1cccc(C(C)(C)C)c1 | 68.4 | log(activity) [3]: 0.5
Cc1ccccc1-n1c(/C=C/c2cccnc2)nc2ccccc2c1=O | 0 | –
COc1cccc(/C=C/c2nc3ccc(N4CCN(C(=O)OC(C)(C)C)CC4)cc3c(=O)n2-c2cccc(C(C)(C)C)c2)n1 | 99 | –
COc1ccccc1/C=C/c1nc2ccccc2c(=O)n1-c1cccc(C(C)(C)C)c1 | 0 | –
CC(C)(C)c1ccc(-n2c(/C=C/c3cccnc3)nc3ccccc3c2=O)cc1 | 0 | –
CC(C)(C)c1cccc(-n2c(/C=C/c3ccc4ccccc4c3)nc3ccc(N4CCCCC4)cc3c2=O)c1 | 99.7 | –
Cc1cccc(-n2c(/C=C/c3cccnc3)nc3ccccc3c2=O)c1 | 0 | –
COc1cccc(CCc2nc3ccc(N4CCCCC4)cc3c(=O)n2-c2cccc(C(C)(C)C)c2)n1 | 0 | –
COc1cc(/C=C/c2nc3ccc(N4CCN(C)CC4)cc3c(=O)n2-c2cccc(C(C)(C)C)c2)cc(OC)c1 | – | Activity [4]: Toxic
COc1cccc(/C=C/c2nc3ccc(N4CCCC4)cc3c(=O)n2-c2cccc(C(C)(C)C)c2)n1 | 68.4 | –
COc1cccc(/C=C/c2nc3ccc(OC)cc3c(=O)n2-c2cccc(C(C)(C)C)c2)c1 | 0 | –
CC(C)(C)c1cccc(-n2c(/C=C/c3ccc4ccccc4c3)nc3ccccc3c2=O)c1 | 68.4 | –
COc1cccc(-c2ccc3nc(/C=C/c4cccc(OC)n4)n(-c4cccc(C(C)(C)C)c4)c(=O)c3c2)c1 | 0 | –
CC(C)(C)c1cccc(-n2c(/C=C/c3cncnc3)nc3ccccc3c2=O)c1 | 68.4 | –
CC(C)(C)c1cccc(-n2c(/C=C/c3ccncc3)nc3ccc(N4CCCCC4)cc3c2=O)c1 | 68.4 | –
COc1cccc(/C=C/c2nc3ccc(-c4ccc(N5CCCC5)cc4)cc3c(=O)n2-c2cccc(C(C)(C)C)c2)n1 | 96.8 | –
COc1cccc(/C=C/c2nc3ccc(C4=CCOCC4)cc3c(=O)n2-c2cccc(C(C)(C)C)c2)n1 | 96.8 | –
CC(C)(C)c1cccc(-n2c(/C=C/c3ccc(C(F)(F)F)nc3)nc3ccc(N4CCCCC4)cc3c2=O)c1 | 90 | –
COc1cccc(/C=C/c2nc3ccc(N4CCNCC4)cc3c(=O)n2-c2cccc(C(C)(C)C)c2)n1 | – | Activity [4]: Toxic
COc1cccc(/C=C/c2nc3ccc(N4CCCCC4)cc3c(=O)n2-c2cccc(C)c2)n1 | 99.9 | inhibition at 1 µM [2]: 0%
COc1cccc(/C=C/c2nc3ccc(-c4ccncc4)cc3c(=O)n2-c2cccc(C(C)(C)C)c2)n1 | 0 | –
COc1cccc(CCc2nc3ccc(N4CCOCC4)cc3c(=O)n2-c2cccc(C(C)(C)C)c2)n1 | 0 | –

SMILES | inhibition at 10 µM [1] [%] | other results
COc1cccc(-n2c(/C=C/c3cccc(OC)n3)nc3ccc(N4CCC(N5CCOCC5)CC4)cc3c2=O)c1 | 99.9 | inhibition at 1 µM [2]: 68.4%
CC(C)(C)c1ccc(-n2c(/C=C/c3cncnc3)nc3ccccc3c2=O)cc1 | 0 | –
O=c1c2ccccc2nc(/C=C/c2cccnc2)n1-c1ccccc1 | 0 | –
COc1cccc(/C=C/c2nc3ccc(-c4ccc(N(C)C)cc4)cc3c(=O)n2-c2cccc(C(C)(C)C)c2)n1 | 96.8 | –
COc1cccc(/C=C/c2nc3ccccc3c(=O)n2-c2cccc(C(C)(C)C)c2)n1 | 0 | –
CC(C)(C)c1cccc(-n2c(/C=C/c3ccncc3)nc3ccccc3c2=O)c1 | 68.4 | –
COc1cccc(/C=C/c2nc3ccc(N4CCN(C(=O)OC(C)(C)C)CC4)cc3c(=O)n2-c2cccc(C(C)(C)C)c2)c1 | 99 | –
COc1cccc(/C=C/c2nc3ccc(N4CCOCC4)cc3c(=O)n2-c2cccc(C(F)(F)F)c2)n1 | 0 | –
COc1cccc(/C=C/c2nc3ccc(N4CCN(C)CC4)cc3c(=O)n2-c2cccc(C(C)(C)C)c2)n1 | – | Activity [4]: Toxic
COc1cccc(/C=C/c2nc3ccc(N4CCC(N5CCOCC5)CC4)cc3c(=O)n2-c2cccc(C)c2)n1 | 99.9 | inhibition at 1 µM [2]: 0%
CC(C)(C)c1cccc(-n2c(/C=C/c3ccccc3)nc3ccccc3c2=O)c1 | 0 | –
COc1cccc(/C=C/c2nc3ccccc3c(=O)n2-c2cccc(C(C)(C)C)c2)c1 | 0 | –
CCN(CC)CCCC(C)Nc1ccnc2cc(Cl)ccc12 (configuration not stated) [CHLOROQUINE] | 90 | –
CC(C)(C)c1cccc(-n2c(/C=C/c3ccc(C(F)(F)F)nc3)nc3ccccc3c2=O)c1 | 90 | log(activity) [3]: 0.5
COc1cccc(-n2c(/C=C/c3cccc(OC)n3)nc3ccc(N4CCOCC4)cc3c2=O)c1 | 99 | –
CC(C)(C)c1cccc(-n2c(/C=C/c3ccc(C(F)(F)F)cc3)nc3ccccc3c2=O)c1 | 90 | –
COc1cccc(/C=C/c2nc3ccc(N4CCC(N5CCOCC5)CC4)cc3c(=O)n2-c2cccc(C(C)(C)C)c2)n1 | 99.9 | inhibition at 1 µM [2]: 90%
COc1cccc(-n2c(/C=C/c3cccc(OC)n3)nc3ccc(N4CCCCC4)cc3c2=O)c1 | 99.9 | inhibition at 1 µM [2]: 90%; EC50 [5]: 210 nM; EC50 [6]: 690 nM; EC50 [7]: 770 nM; CC50 [8]: > 20 µM; EC50 [9]: 560 nM
CCN(CC)c1ccc2nc(/C=C/c3cccc(OC)n3)n(-c3cccc(C(C)(C)C)c3)c(=O)c2c1 | 99.9 | inhibition at 1 µM [2]: 68.4%; log(activity) [10]: 0.5; log(activity) [3]: 3
COc1ccc2nc(/C=C/c3cccc(OC)n3)n(-c3cccc(C(C)(C)C)c3)c(=O)c2c1 | 0 | –
COc1cccc(/C=C/c2nc3ccc(N4CCCCC4)cc3c(=O)n2-c2cccc(C(C)(C)C)c2)c1 | 99.9 | inhibition at 1 µM [2]: 68.4%
COc1cccc(/C=C/c2nc3ccc(N4CCC(N5CCOCC5)CC4)cc3c(=O)n2-c2cccc(C(F)(F)F)c2)n1 | 68.4 | –
COc1cccc(/C=C/c2nc3ccc(N4CCOCC4)cc3c(=O)n2-c2cccc(C)c2)n1 | 90 | –
COc1cccc(/C=C/c2nc3ccc(N4CCCCC4)cc3c(=O)n2-c2cccc(C(C)(C)C)c2)n1 | 99.9 | inhibition at 1 µM [2]: 90%; EC50 [5]: 900 nM; Activity [11]: Dose-Dependent Effect; EC50 [6]: 820 nM; EC50 [7]: 750 nM; CC50 [8]: > 20 µM; EC50 [9]: 160 nM
COc1cccc(-n2c(/C=C/c3cccnc3)nc3ccccc3c2=O)c1 | 68.4 | log(activity) [3]: 0.5
CC(C)(C)c1cccc(-n2c(/C=C/c3cccnc3)nc3ccccc3c2=O)c1 | 0 | –
